Assay results taken from ChEMBL document CHEMBL1139209, “Cytotoxic constituents of the stems of Cinnamomum subavenium” (2007).

What was measured:
Type in all cases: functional, Homo sapiens
[1] = system: SW480; test: Cell cycle arrest in SW480 cells by accumulation at S phase at 100 uM after 24 hrs by propidium iodide staining
Outline: (§1)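 SW480 human colorectal cancer cells (ATCC) grown in DMEM with 10% FBS, penicillin/streptomycin in 60 mm dishes; medium replenished at 80% confluence. Monolayers exposed 24 h to 0, 25, 50, 75 or 100 µM (DMSO stock, 0.1% DMSO final). Adherent plus floating cells fixed in PBS-methanol (1:2) ≥18 h at 4 °C, stained 30 min with 50 µg/mL PI plus RNase A.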

[2] = system: SW480; test: Cell cycle arrest in SW480 cells by accumulation at G1 phase at 25 uM after 24 hrs by propidium iodide staining; outline: as §1
[3] = system: SW480; test: Cell cycle arrest in SW480 cells by accumulation at S phase at 75 uM after 24 hrs by propidium iodide staining; outline: as §1
[4] = system: SW480; test: Cell cycle arrest in SW480 cells by accumulation at G1 phase at 100 uM after 24 hrs by propidium iodide staining; outline: as §1
[5] = system: SW480; test: DNA damage assessed as accumulation in subG1 level of cell cycle arrest in SW480 cells at 100 uM after 24 hrs by propidium iodide staining; outline: as §1
[6] = system: SW480; test: DNA damage assessed as accumulation in subG1 level of cell cycle arrest in SW480 cells at 50 uM after 24 hrs by propidium iodide staining; outline: as §1
[7] = system: SW480; test: Cell cycle arrest in SW480 cells by accumulation at S phase at 50 uM after 24 hrs by propidium iodide staining; outline: as §1
[8] = system: SW480; test: Cell cycle arrest in SW480 cells by accumulation at G1 phase at 50 uM after 24 hrs by propidium iodide staining; outline: as §1
[9] = system: SW480; test: Cell cycle arrest in SW480 cells by accumulation at S phase at 25 uM after 24 hrs by propidium iodide staining; outline: as §1
[10] = system: SW480; test: Cell cycle arrest in SW480 cells by accumulation at G2/M phase at 25 uM after 24 hrs by propidium iodide staining; outline: as §1
[11] = system: SW480; test: Cell cycle arrest in SW480 cells by accumulation at G1 phase at 75 uM after 24 hrs by propidium iodide staining; outline: as §1
[12] = system: SW480; test: Cell cycle arrest in SW480 cells by accumulation at G2/M phase at 75 uM after 24 hrs by propidium iodide staining; outline: as §1
[13] = system: SW480; test: Cell cycle arrest in SW480 cells by accumulation at G2/M phase at 100 uM after 24 hrs by propidium iodide staining; outline: as §1
[14] = system: SW480; test: DNA damage assessed as accumulation in subG1 level of cell cycle arrest in SW480 cells at 25 uM after 24 hrs by propidium iodide staining; outline: as §1
[15] = system: SW480; test: DNA damage assessed as accumulation in subG1 level of cell cycle arrest in SW480 cells at 75 uM after 24 hrs by propidium iodide staining; outline: as §1
[16] = system: SW480; test: Cell cycle arrest in SW480 cells by accumulation at G2/M phase at 50 uM after 24 hrs by propidium iodide staining; outline: as §1

| SMILES | Activity [1] [%] | Activity [2] [%] | Activity [3] [%] | Activity [4] [%] | Activity [5] [%] | Activity [6] [%] | Activity [7] [%] | Activity [8] [%] | Activity [9] [%] | Activity [10] [%] | Activity [11] [%] | Activity [12] [%] | Activity [13] [%] | Activity [14] [%] | Activity [15] [%] | Activity [16] [%] |
| --- | --- | --- | --- | --- | --- | --- | --- | --- | --- | --- | --- | --- | --- | --- | --- | --- |
| CCCCCCCCCCCCC/C=C1/C(=O)O[C@@](C)(OC)[C@@H]1O [SUBAMOLIDE B] | 37.4 | 47.7 | 33.4 | 46 | 71 | 23.7 | 38.8 | 44.2 | 46 | 6.4 | 45.8 | 20.8 | 16.6 | 6.6 | 47.2 | 16.9 |
| CCCCCCCCCCCCC/C=C1\C(=O)O[C@@](C)(OC)[C@@H]1O [SUBAMOLIDE A] | 29.8 | 48.2 | 42 | 52.6 | 64.4 | 25.4 | 41 | 46.3 | 39.6 | 12.2 | 45 | 13 | 17.7 | 8.5 | 27.3 | 12.8 |
| C=C1C=C(C(CCCCCCCCCCCCCC)OC)C(=O)O1 (stereo not drawn) [SUBAMOLIDE C] | 33 | 44.4 | 43.1 | 47.8 | 38.8 | 11 | 41.2 | 47.6 | 45.8 | 9.8 | 44.5 | 12.4 | 19.3 | 6.1 | 34.6 | 11.3 |
| CCCCCCCCCCCCC/C=C(/C(=O)OC)[C@H](O)C(C)=O [SECOSUBAMOLIDE] | 34.5 | 47.1 | 38.3 | 47.9 | 51.8 | 9.1 | 40.6 | 47.9 | 39.5 | 13.4 | 49 | 12.8 | 17.6 |  | 23.4 | 11.4 |
